According to ChEMBL document CHEMBL1671788, “Discovery, synthesis, and structure-activity relationship development of a series of N-(4-acetamido)phenylpicolinamides as positive allosteric modulators of metabotropic glutamate receptor 4 (mGlu(4)) with CNS exposure in rats” (J Med Chem, 2011):

Assays:
[1] = target: T1, Metabotropic glutamate receptor 4 (Homo sapiens, UniProt Q14833); assay: Positive allosteric modulation of human mGluR4 expressed in CHO cells coexpressing Gqi5 assessed as calcium mobilization relative to PHCCC; format: functional, cell-based
T1 sequence (Q14833 whole entry): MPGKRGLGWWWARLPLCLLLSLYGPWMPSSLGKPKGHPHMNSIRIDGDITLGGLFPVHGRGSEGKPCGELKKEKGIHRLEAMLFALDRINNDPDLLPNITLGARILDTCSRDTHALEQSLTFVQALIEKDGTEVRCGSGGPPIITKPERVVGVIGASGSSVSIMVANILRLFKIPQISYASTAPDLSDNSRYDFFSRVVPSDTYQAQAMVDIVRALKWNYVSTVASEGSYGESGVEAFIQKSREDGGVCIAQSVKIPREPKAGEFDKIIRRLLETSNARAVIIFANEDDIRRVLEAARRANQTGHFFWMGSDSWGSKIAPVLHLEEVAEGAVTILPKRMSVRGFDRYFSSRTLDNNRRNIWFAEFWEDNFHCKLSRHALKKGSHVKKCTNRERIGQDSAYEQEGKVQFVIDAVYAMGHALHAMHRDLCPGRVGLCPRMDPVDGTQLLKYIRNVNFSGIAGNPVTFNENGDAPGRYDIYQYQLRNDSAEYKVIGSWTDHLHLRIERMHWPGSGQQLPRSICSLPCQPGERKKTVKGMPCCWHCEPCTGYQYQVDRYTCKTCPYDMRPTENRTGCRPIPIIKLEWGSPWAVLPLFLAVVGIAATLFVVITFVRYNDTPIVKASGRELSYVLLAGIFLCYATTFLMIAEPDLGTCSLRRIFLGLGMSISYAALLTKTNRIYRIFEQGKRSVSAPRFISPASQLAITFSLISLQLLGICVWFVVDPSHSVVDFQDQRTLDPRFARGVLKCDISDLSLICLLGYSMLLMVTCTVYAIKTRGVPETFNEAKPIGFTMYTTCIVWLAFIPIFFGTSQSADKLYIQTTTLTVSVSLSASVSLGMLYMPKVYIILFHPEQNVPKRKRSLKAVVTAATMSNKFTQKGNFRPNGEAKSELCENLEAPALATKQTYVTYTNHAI
Procedure, shortened: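 CHO cells stably expressing human mGlu4 with Gqi5 were plated at 30,000 cells/well and grown overnight. Cells were loaded with 1 µM Fluo-4 AM for 45 min at 37 °C in HBSS/HEPES/2.5 mM probenecid buffer. […] Ca2+ fluorescence was read (ex 470, em 540 nm). Curves were fitted with a four-parameter logistic; ≥3 independent runs in triplicate.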

[2] = target: Metabotropic glutamate receptor 4 (Rattus norvegicus) (UniProt P31423); assay: Positive allosteric modulation of rat mGluR4 expressed in CHO cells coexpressing Gqi5 assessed as calcium mobilization relative to PHCCC; format: functional, cell-based
Sequence of Metabotropic glutamate receptor 4 (Rattus norvegicus) (P31423 whole entry): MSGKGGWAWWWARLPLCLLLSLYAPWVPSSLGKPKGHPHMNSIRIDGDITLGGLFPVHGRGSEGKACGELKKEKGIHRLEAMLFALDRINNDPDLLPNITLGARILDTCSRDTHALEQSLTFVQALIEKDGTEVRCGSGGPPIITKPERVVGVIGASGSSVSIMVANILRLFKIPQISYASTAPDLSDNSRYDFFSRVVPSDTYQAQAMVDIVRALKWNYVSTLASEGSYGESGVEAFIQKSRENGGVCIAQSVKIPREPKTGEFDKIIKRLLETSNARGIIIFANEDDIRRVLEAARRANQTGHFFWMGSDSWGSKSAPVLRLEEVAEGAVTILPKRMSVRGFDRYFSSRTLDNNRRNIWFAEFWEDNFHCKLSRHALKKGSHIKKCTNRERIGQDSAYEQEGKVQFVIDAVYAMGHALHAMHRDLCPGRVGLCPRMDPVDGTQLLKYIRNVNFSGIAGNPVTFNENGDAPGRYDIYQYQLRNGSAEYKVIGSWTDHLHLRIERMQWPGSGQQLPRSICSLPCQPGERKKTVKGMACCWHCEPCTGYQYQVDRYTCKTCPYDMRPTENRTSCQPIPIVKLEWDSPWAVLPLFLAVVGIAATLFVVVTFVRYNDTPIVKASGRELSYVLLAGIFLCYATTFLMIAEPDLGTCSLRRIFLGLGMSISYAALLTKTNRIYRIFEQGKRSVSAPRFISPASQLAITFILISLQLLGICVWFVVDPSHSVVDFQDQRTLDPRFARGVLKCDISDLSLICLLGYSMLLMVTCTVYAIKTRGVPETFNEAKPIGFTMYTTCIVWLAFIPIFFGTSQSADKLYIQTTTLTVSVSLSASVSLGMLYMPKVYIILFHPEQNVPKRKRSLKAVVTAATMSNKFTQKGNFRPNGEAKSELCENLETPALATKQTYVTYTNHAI

[3] = target: T1, Metabotropic glutamate receptor 4; assay: Positive allosteric modulation of human mGluR4 expressed in CHO cells coexpressing Gqi5 assessed as calcium mobilization; format: functional, cell-based
[4] = target: Metabotropic glutamate receptor 4 (Rattus norvegicus, UniProt P31423); assay: Positive allosteric modulation of rat mGluR4 expressed in CHO cells coexpressing Gqi5 assessed as calcium mobilization; format: functional, cell-based
Sequence of Metabotropic glutamate receptor 4 (Rattus norvegicus, UniProt P31423) (P31423 whole entry): as above

[5] = target: Metabotropic glutamate receptor 4 (Rattus norvegicus) (UniProt P31423); assay: Positive allosteric modulation of rat mGluR4 expressed in CHO cells coexpressing Gqi5 assessed as potentiation of glutamate-induced calcium mobilization; format: functional, cell-based
[6] = Plasma protein binding in Sprague-Dawley rat; format: ADME, cell-free; settings: read-out: PPB
Procedure, shortened: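 Equilibrium dialysis of compound spiked into rat plasma against 25 mM phosphate buffer, pH 7.4. Dialysis ran 4 h at 37 °C with shaking. Both chambers were matrix-matched, extracted with cold acetonitrile and quantified by LC/MS/MS. Triplicate within one plate.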

[7] = target: T2, Cytochrome P450 1A2 (Homo sapiens, UniProt P05177); assay: Inhibition of human CYP1A2
T2 sequence (P05177 whole entry): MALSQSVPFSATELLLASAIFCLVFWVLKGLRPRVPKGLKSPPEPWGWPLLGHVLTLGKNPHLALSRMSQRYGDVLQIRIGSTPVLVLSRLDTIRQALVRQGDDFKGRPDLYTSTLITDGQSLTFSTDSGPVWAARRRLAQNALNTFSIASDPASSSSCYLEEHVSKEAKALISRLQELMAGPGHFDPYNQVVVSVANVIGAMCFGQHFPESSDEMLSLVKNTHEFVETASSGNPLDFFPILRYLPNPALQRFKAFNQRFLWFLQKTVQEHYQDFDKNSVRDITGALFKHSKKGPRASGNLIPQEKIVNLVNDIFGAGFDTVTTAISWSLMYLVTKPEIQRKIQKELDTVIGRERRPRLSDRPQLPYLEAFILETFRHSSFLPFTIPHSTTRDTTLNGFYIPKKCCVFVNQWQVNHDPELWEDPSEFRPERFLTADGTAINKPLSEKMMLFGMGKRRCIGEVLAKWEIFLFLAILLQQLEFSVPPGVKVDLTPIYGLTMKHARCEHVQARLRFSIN
Procedure, shortened: (§1)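 Human liver microsomes (final 0.1 mg/mL) in 0.1 M potassium phosphate, pH 7.4, with a probe cocktail: phenacetin 10 µM (1A2), diclofenac 5 µM (2C9), dextromethorphan 5 µM (2D6) and midazolam 2 µM (3A4). Compound at 100 nM–30 µM final, in duplicate, preincubated 15 min at 37 °C. NADPH (1 mM) reaction ran 8 min, was quenched with cold acetonitrile, and read by LC/MS/MS (MRM). IC50 determined.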

[8] = target: Cytochrome P450 2C9 (Homo sapiens, UniProt P11712); assay: Inhibition of human CYP2C9; procedure, shortened: as §1
Sequence of Cytochrome P450 2C9 (P11712 whole entry): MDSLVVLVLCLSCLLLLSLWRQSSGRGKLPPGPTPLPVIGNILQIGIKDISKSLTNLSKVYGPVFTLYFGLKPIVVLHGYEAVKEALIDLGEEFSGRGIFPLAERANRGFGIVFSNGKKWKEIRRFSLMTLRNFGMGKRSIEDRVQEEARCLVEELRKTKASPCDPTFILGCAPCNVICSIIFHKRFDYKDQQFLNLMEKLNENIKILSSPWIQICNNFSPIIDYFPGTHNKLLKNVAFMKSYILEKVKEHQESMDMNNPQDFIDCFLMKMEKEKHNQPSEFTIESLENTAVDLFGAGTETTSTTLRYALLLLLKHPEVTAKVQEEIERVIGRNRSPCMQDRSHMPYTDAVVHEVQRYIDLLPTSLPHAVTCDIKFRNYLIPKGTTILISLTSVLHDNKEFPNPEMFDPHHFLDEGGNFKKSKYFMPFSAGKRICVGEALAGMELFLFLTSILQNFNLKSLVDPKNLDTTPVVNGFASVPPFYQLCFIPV

[9] = target: Cytochrome P450 3A4 (Homo sapiens, UniProt P08684); assay: Inhibition of human CYP3A4; procedure, shortened: as §1
Sequence of Cytochrome P450 3A4 (P08684 whole entry): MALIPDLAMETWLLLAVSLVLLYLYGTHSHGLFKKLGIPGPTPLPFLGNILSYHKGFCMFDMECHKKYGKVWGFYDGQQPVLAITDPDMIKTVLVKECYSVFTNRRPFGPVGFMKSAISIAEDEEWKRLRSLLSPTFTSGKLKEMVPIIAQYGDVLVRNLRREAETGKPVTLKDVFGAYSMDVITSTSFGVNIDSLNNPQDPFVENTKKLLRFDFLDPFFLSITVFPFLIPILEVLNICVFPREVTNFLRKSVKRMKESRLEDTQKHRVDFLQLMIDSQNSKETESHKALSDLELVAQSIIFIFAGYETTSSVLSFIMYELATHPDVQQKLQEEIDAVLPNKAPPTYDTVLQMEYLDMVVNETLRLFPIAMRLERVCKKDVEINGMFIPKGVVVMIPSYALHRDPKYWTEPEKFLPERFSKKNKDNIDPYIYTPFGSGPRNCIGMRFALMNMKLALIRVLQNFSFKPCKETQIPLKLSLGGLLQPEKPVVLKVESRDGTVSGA

[10] = target: Cytochrome P450 2D6 (Homo sapiens, UniProt P10635); assay: Inhibition of human CYP2D6; procedure, shortened: as §1
Sequence of Cytochrome P450 2D6 (P10635 whole entry): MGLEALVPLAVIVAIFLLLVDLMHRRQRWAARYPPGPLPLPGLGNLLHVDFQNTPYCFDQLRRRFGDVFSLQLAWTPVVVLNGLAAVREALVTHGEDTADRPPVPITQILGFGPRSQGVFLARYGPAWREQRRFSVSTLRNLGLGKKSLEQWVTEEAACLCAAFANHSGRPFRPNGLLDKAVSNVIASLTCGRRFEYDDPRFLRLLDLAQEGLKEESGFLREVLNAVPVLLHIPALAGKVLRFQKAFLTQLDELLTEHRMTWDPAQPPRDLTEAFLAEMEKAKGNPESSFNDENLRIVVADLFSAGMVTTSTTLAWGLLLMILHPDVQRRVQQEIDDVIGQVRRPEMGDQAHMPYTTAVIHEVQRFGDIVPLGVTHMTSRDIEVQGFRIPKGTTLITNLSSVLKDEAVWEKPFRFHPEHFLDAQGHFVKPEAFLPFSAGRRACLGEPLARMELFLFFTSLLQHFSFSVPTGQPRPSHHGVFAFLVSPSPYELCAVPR

[11] = AUC in Sprague-Dawley rat plasma at 10 mg/kg, sc; format: ADME, organism-based; set-up: dose 10 mg/kg, route subcutaneous
[12] = test system: Plasma; assay: Cmax in Sprague-Dawley rat plasma at 10 mg/kg, sc; format: ADME, organism-based; set-up: dose 10 mg/kg, route subcutaneous; settings: in vivo
Procedure, shortened: (§2)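 Rats dosed subcutaneously at 10 mg/kg as a 10% tween 80 microsuspension. […] In vivo samples were quantified by LC/MS/MS (ESI, positive-mode MRM) after gradient elution on a C18 column.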

[13] = test system: Plasma; assay: AUC in Sprague-Dawley rat brain at 10 mg/kg, sc; format: ADME, organism-based; set-up: dose 10 mg/kg, route subcutaneous; settings: in vivo
[14] = Cmax in Sprague-Dawley rat brain at 10 mg/kg, sc; format: ADME, organism-based; set-up: dose 10 mg/kg, route subcutaneous; procedure, shortened: as §2
[15] = in vivo; settings: Sprague-Dawley, rat, sc, 10 mg/kg

Row | SMILES | Activity [1] | Activity [2] | EC50 ([4]; read-out: EC50) | EC50 ([3]; read-out: EC50) | other results
1 | O=C(Nc1ccc(NC(=O)c2ccc(F)cc2F)c(Cl)c1)c1ccccn1 | 24.6% | 43.5% | 2100 nM |  | EC50 ([3]; cho): Not Active
2 | O=C(Nc1ccc(NC(=O)c2ccccn2)cc1Cl)c1cc(Cl)cc(Cl)c1 | 37.4% | 61% | 2340 nM | 2150 nM | 
3 | O=C(Nc1ccc(NC(=O)C2CCCCC2)c(Cl)c1)c1ccccn1 | 59.2% | 106% | 592 nM | 426 nM | 
4 | Cc1ccccc1C(=O)Nc1ccc(NC(=O)c2ccccn2)cc1Cl | 72.5% | 123% | 915 nM | 958 nM | fold change (FC) [5]: 9.6; fraction unbound [6]: < 0.005; INH [7]: > 10 µM; INH [8]: 14.1 µM; INH [9]: > 30 µM; INH [10]: 12 µM; AUC(0-t) [11]: 766 ng·h/mL; Cmax [12]: 219.2 ng/mL; AUC [13]: 155.4 ng·h/g; Cmax [14]: 59.4 ng/g; Tmax [15]: 30 min
5 | COc1cc(NC(=O)c2ccc(-c3ccccc3)o2)ccc1NC(=O)c1ccccc1Cl | 16.3% | 16.3% |  |  | EC50 ([3]; cho): Not Active; EC50 ([4]; cho): Not Active
6 | Cn1c(C(=O)Nc2ccc(NC(=O)c3ccccn3)cc2Cl)cc2ccccc21 | 49.9% | 87.1% | 2970 nM | 4720 nM | 
7 | COc1cc(NC(=O)C2CCCO2)ccc1NC(=O)c1ccccc1Cl (stereo not drawn) | 21.3% | 27.1% | > 10000 nM |  | EC50 ([3]; cho): Not Active
8 | O=C(Nc1ccc(NC(=O)c2ccccc2F)c(Cl)c1)c1ccccn1 | 34.5% | 71.6% | 4390 nM | 2380 nM | 
9 | O=C(Nc1ccc2c(ccn2C(=O)c2ccc(F)cc2Cl)c1)c1ccccn1 | 71.7% | 104% | 1660 nM | 1420 nM | 
10 | O=C(Nc1ccc2c(ccn2C(=O)c2ccccn2)c1)c1ccccc1Cl | 21.1% | 17.6% |  |  | EC50 ([3]; cho): Not Active; EC50 ([4]; cho): Not Active
11 | COc1cc(NC(=O)c2ccccn2)ccc1NC(=O)c1ccccc1Cl | 79.4% | 147% |  |  | fold change (FC) [5]: 72; fraction unbound [6]: < 0.005; INH [7]: > 30 µM; INH [8]: 14.3 µM; INH [9]: > 30 µM; INH [10]: 12.8 µM; AUC(0-t) [11]: 938 ng·h/mL; Cmax [12]: 265 ng/mL; AUC [13]: 312 ng·h/g; Cmax [14]: 69.1 ng/g; Tmax [15]: 60 min
12 | COc1cc(NC(=O)C2CCCCC2)ccc1NC(=O)c1ccccc1Cl | 26.9% | 43.2% | 1520 nM | 1120 nM | 
13 | O=C(Nc1ccccc1)[C@]12C[C@H]1/C(=N\O)c1ccccc1O2 |  |  | 2820 nM |  | 
14 | O=C(Nc1ccc(NC(=O)c2ccccn2)cc1Cl)c1ccccc1 | 37.9% | 74.2% | 518 nM | 361 nM | 
15 | O=C(Nc1ccc(NC(=O)c2ccc(-c3ccccc3)o2)c(Cl)c1)c1ccccn1 | 24.9% | 45.6% | 3350 nM |  | EC50 ([3]; cho): Not Active
16 | COc1ccccc1C(=O)n1ccc2cc(NC(=O)c3ccccn3)ccc21 | 91.3% | 107% | 1340 nM | 1410 nM | fold change (FC) [5]: 5.9; fraction unbound [6]: < 0.005

Row | SMILES | Activity [1] | Activity [2] | EC50 ([4]; read-out: EC50) | EC50 ([3]; read-out: EC50) | other results
17 | COc1cc(NC(=O)c2ccco2)ccc1NC(=O)c1ccccc1Cl | 62.7% | 122% | 1010 nM | 977 nM | 
18 | COc1cc(NC(=O)c2cccs2)ccc1NC(=O)c1ccccc1Cl | 63.4% | 96.7% |  |  | 
19 | O=C(Nc1ccc(NC(=O)c2ccccc2Cl)cc1)c1ccccn1 | 33.6% | 49.6% | 2260 nM | 1610 nM | 
20 | CC(C)C(=O)Nc1ccc(NC(=O)c2ccccn2)cc1Cl | 60% | 109% | 4820 nM | 4270 nM | 
21 | O=C(Nc1ccc(NC(=O)c2ccccc2Cl)c(F)c1)c1ccccn1 | 59.7% | 91.4% |  |  | fold change (FC) [5]: 4.6
22 | COc1cc(NC(=O)c2cnccn2)ccc1NC(=O)c1ccccc1Cl | 74.3% | 112% | 1120 nM | 1780 nM | 
23 | O=C(Nc1ccc(NC(=O)c2cncs2)c(Cl)c1)c1ccccn1 | 86.7% | 125% | 1730 nM | 2180 nM | 
24 | COc1cc(NC(=O)c2ccncn2)ccc1NC(=O)c1ccccc1Cl | 77.9% | 133% | 894 nM | 1330 nM | 
25 | O=C(Nc1ccc(NC(=O)c2cccs2)c(Cl)c1)c1ccccn1 | 57.8% | 93.8% | 1130 nM | 1040 nM | 
26 | COc1ccccc1C(=O)Nc1ccc(NC(=O)c2ccccn2)cc1Cl | 16.4% | 19% |  |  | EC50 ([3]; cho): Not Active; EC50 ([4]; cho): Not Active
27 | COc1cc(NC(=O)c2nccs2)ccc1NC(=O)c1ccccc1Cl | 77.6% | 134% | 377 nM | 627 nM | fold change (FC) [5]: 32.2; fraction unbound [6]: < 0.005
28 | COc1cc(NC(=O)c2ccc(Br)o2)ccc1NC(=O)c1ccccc1Cl | 87% | 125% | 1000 nM | 1440 nM | 
29 | O=C(Nc1ccc(NC(=O)c2ccc(F)cc2Cl)c(Cl)c1)c1ccccn1 | 61.1% | 119% | 169 nM | 114 nM | fold change (FC) [5]: 6.7
30 | O=C(Nc1ccc(NC(=O)c2ccccc2Cl)c(C(F)(F)F)c1)c1ccccn1 | 69.5% | 102% | 2360 nM | 2090 nM | 
31 | COc1cc(NC(=O)c2cscn2)ccc1NC(=O)c1ccccc1Cl | 86.8% | 132% | 753 nM | 845 nM | 
32 | O=C(Nc1ccc(NC(=O)c2nccs2)c(Cl)c1)c1ccccn1 | 61.5% | 106% | 533 nM | 403 nM | fold change (FC) [5]: 6
